In ChEMBL document CHEMBL5724801, “EUbOPEN Chemogenomics Library - Multiplex” (2024):
Where “and” joins values, the source holds several entries; their conditions need not be identical. Equal entries are not always repeated.

Test system: Fibroblast
Assay: Multiplex assay against human fibroblast
Assay type: toxicity, cell-based
Procedure, shortened: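 At seeding, live cells were stained with Hoechst33342, BioTracker Green Microtubule Cytoskeleton Dye, MitoTracker Red and Annexin V Alexa Fluor 680. After compound addition they were imaged on a CQ1 microscope at 37°C and 5% CO2, and CellPathfinder machine-learning gating sorted them into Hoechst high-intensity objects or normal cells, with normal cells further split into healthy, pyknosed or fragmented nuclei and pyknosed cells into mitotic or apoptotic. Tubulin, mitochondrial-mass and membrane-permeability phenotypes are given as per cents of cells with healthy nuclei.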

[1] = 12 h, 1 µM, compound concentration 1 uM
[2] = 12 h, 10 µM, compound concentration 10 uM
[3] = 24 h, 1 µM, compound concentration 1 uM
[4] = 24 h, 10 µM, compound concentration 10 uM
[5] = 48 h, 1 µM, compound concentration 1 uM
[6] = 48 h, 10 µM, compound concentration 10 uM

SMILES: Cc1cccc(F)c1C(=O)Nc1cnc(-c2cc3c(cc2Cl)OC(F)(F)O3)cn1 [ZEGOCRACTIN]
- Population Apoptotic (%) [1]: 6.56% and 18.18%
- Population Fragmented Nuclei (%) [1]: 12.97% and 3.23%
- Population Healthy Nuclei (%) [1]: 61.51% and 79.03%
- Population Hoechst High Intensity Objects (%) [1]: 0%
- Population Membrane Permeable-Phenotype (%) [1]: 2.04%
- Population Mitochondria Different-Phenotype (%) [1]: 8.16%
- Population Mitotic Cells (%) [1]: 93.44% and 81.82%
- Population Normal (%) [1]: 100%
- Population Pyknosed Nuclei (%) [1]: 25.52% and 17.74%
- Population Tubulin-Different-Phenotype (%) [1]: 17.01% and 13.61%
- Total Cell Count [1]: 239 and 186
- Population Apoptotic (%) [2]: 8.93% and 22.86%
- Population Fragmented Nuclei (%) [2]: 13.11% and 8.77%
- Population Healthy Nuclei (%) [2]: 56.28% and 70.76%
- Population Hoechst High Intensity Objects (%) [2]: 0%
- Population Membrane Permeable-Phenotype (%) [2]: 3.88% and 4.96%
- Population Mitochondria Different-Phenotype (%) [2]: 17.48% and 19.01%
- Population Mitotic Cells (%) [2]: 91.07% and 77.14%
- Population Normal (%) [2]: 100%
- Population Pyknosed Nuclei (%) [2]: 30.6% and 20.47%
- Population Tubulin-Different-Phenotype (%) [2]: 24.27% and 42.15%
- Total Cell Count [2]: 183 and 171
- Population Apoptotic (%) [3]: 11.11% and 9.52%
- Population Fragmented Nuclei (%) [3]: 9.33% and 2.59%
- Population Healthy Nuclei (%) [3]: 73.88% and 86.53%
- Population Hoechst High Intensity Objects (%) [3]: 0%
- Population Membrane Permeable-Phenotype (%) [3]: 3.54% and 0%
- Population Mitochondria Different-Phenotype (%) [3]: 7.07% and 6.59%
- Population Mitotic Cells (%) [3]: 88.89% and 90.48%
- Population Normal (%) [3]: 100%
- Population Pyknosed Nuclei (%) [3]: 16.79% and 10.88%
- Population Tubulin-Different-Phenotype (%) [3]: 14.65% and 11.38%
- Total Cell Count [3]: 268 and 193
- Population Apoptotic (%) [4]: 7.81% and 17.65%
- Population Fragmented Nuclei (%) [4]: 13% and 8.14%
- Population Healthy Nuclei (%) [4]: 55% and 72.09%
- Population Hoechst High Intensity Objects (%) [4]: 0%
- Population Membrane Permeable-Phenotype (%) [4]: 3.64% and 1.61%
- Population Mitochondria Different-Phenotype (%) [4]: 14.55% and 32.26%
- Population Mitotic Cells (%) [4]: 92.19% and 82.35%
- Population Normal (%) [4]: 100%
- Population Pyknosed Nuclei (%) [4]: 32% and 19.77%
- Population Tubulin-Different-Phenotype (%) [4]: 37.27% and 46.77%
- Total Cell Count [4]: 200 and 172
- Population Apoptotic (%) [5]: 15% and 35%
- Population Fragmented Nuclei (%) [5]: 9.76% and 3.2%
- Population Healthy Nuclei (%) [5]: 83.28% and 87.67%
- Population Hoechst High Intensity Objects (%) [5]: 0%
- Population Membrane Permeable-Phenotype (%) [5]: 1.26% and 2.6%
- Population Mitochondria Different-Phenotype (%) [5]: 9.62% and 2.6%
- Population Mitotic Cells (%) [5]: 85% and 65%
- Population Normal (%) [5]: 100%
- Population Pyknosed Nuclei (%) [5]: 6.97% and 9.13%
- Population Tubulin-Different-Phenotype (%) [5]: 8.79% and 19.79%
- Total Cell Count [5]: 287 and 219
- Population Apoptotic (%) [6]: 15% and 9.52%
- Population Fragmented Nuclei (%) [6]: 10.91% and 9.6%
- Population Healthy Nuclei (%) [6]: 70.91% and 78.53%
- Population Hoechst High Intensity Objects (%) [6]: 0%
- Population Membrane Permeable-Phenotype (%) [6]: 0.64% and 4.32%
- Population Mitochondria Different-Phenotype (%) [6]: 20.51% and 13.67%
- Population Mitotic Cells (%) [6]: 85% and 90.48%
- Population Normal (%) [6]: 100%
- Population Pyknosed Nuclei (%) [6]: 18.18% and 11.86%
- Population Tubulin-Different-Phenotype (%) [6]: 28.21% and 56.83%
- Total Cell Count [6]: 220 and 177

SMILES: CCOC(=O)c1cnn(-c2ccc(NC(=O)C(Cl)=C(Cl)Cl)cc2)c1C(F)(F)F
- Population Apoptotic (%) [1]: 8.82% and 15%
- Population Fragmented Nuclei (%) [1]: 15.65% and 11.22%
- Population Healthy Nuclei (%) [1]: 61.22% and 68.37%
- Population Hoechst High Intensity Objects (%) [1]: 0%
- Population Membrane Permeable-Phenotype (%) [1]: 5.56% and 0%
- Population Mitochondria Different-Phenotype (%) [1]: 6.67% and 10.45%
- Population Mitotic Cells (%) [1]: 91.18% and 85%
- Population Normal (%) [1]: 100%
- Population Pyknosed Nuclei (%) [1]: 23.13% and 20.41%
- Population Tubulin-Different-Phenotype (%) [1]: 8.89% and 11.94%
- Total Cell Count [1]: 147 and 196
- Population Apoptotic (%) [2]: 23.28% and 49.64%
- Population Fragmented Nuclei (%) [2]: 10.69% and 2.33%
- Population Healthy Nuclei (%) [2]: 16.35% and 18.02%
- Population Hoechst High Intensity Objects (%) [2]: 0%
- Population Membrane Permeable-Phenotype (%) [2]: 7.69% and 12.9%
- Population Mitotic Cells (%) [2]: 76.72% and 50.36%
- Population Normal (%) [2]: 100%
- Population Pyknosed Nuclei (%) [2]: 72.96% and 79.65%
- Population Tubulin-Different-Phenotype (%) [2]: 42.31% and 54.84%
- Total Cell Count [2]: 159 and 172
- Population Apoptotic (%) [3]: 32.35% and 26.32%
- Population Fragmented Nuclei (%) [3]: 13.42% and 8.93%
- Population Healthy Nuclei (%) [3]: 63.76% and 82.59%
- Population Hoechst High Intensity Objects (%) [3]: 0%
- Population Membrane Permeable-Phenotype (%) [3]: 1.05% and 1.08%
- Population Mitochondria Different-Phenotype (%) [3]: 5.26% and 3.78%
- Population Mitotic Cells (%) [3]: 67.65% and 73.68%
- Population Normal (%) [3]: 100%
- Population Pyknosed Nuclei (%) [3]: 22.82% and 8.48%
- Population Tubulin-Different-Phenotype (%) [3]: 12.63% and 12.43%
- Total Cell Count [3]: 149 and 224
- Population Apoptotic (%) [4]: 37.76% and 80.65%
- Population Fragmented Nuclei (%) [4]: 17.09% and 8.6%
- Population Healthy Nuclei (%) [4]: 20.89% and 24.73%
- Population Hoechst High Intensity Objects (%) [4]: 0%
- Population Membrane Permeable-Phenotype (%) [4]: 15.15% and 43.48%
- Population Mitochondria Different-Phenotype (%) [4]: 0% and 19.57%
- Population Normal (%) [4]: 100%
- Population Pyknosed Nuclei (%) [4]: 62.03% and 66.67%
- Population Tubulin-Different-Phenotype (%) [4]: 39.39% and 84.78%
- Total Cell Count [4]: 158 and 186
- Population Apoptotic (%) [5]: 35.29% and 26.67%
- Population Fragmented Nuclei (%) [5]: 12.65% and 7.11%
- Population Healthy Nuclei (%) [5]: 77.11% and 86.22%
- Population Hoechst High Intensity Objects (%) [5]: 0%
- Population Membrane Permeable-Phenotype (%) [5]: 0.78% and 1.55%
- Population Mitotic Cells (%) [5]: 64.71% and 73.33%
- Population Normal (%) [5]: 100%
- Population Pyknosed Nuclei (%) [5]: 10.24% and 6.67%
- Population Tubulin-Different-Phenotype (%) [5]: 4.69% and 11.86%
- Total Cell Count [5]: 166 and 225
- Population Apoptotic (%) [6]: 35.48% and 83.87%
- Population Fragmented Nuclei (%) [6]: 22.75% and 43.62%
- Population Healthy Nuclei (%) [6]: 58.68% and 39.89%
- Population Hoechst High Intensity Objects (%) [6]: 0%
- Population Membrane Permeable-Phenotype (%) [6]: 14.29% and 37.33%
- Population Mitochondria Different-Phenotype (%) [6]: 15.31% and 25.33%
- Population Normal (%) [6]: 100%
- Population Pyknosed Nuclei (%) [6]: 18.56% and 16.49%
- Population Tubulin-Different-Phenotype (%) [6]: 40.82% and 89.33%
- Total Cell Count [6]: 167 and 188

SMILES: Cc1cc(C)cc(C(=O)NOCCCCCC(=O)NO)c1
- Population Apoptotic (%) [1]: 12.9% and 17.65%
- Population Fragmented Nuclei (%) [1]: 11.22% and 2.55%
- Population Healthy Nuclei (%) [1]: 72.96% and 88.78%
- Population Hoechst High Intensity Objects (%) [1]: 0%
- Population Membrane Permeable-Phenotype (%) [1]: 5.59% and 1.15%
- Population Mitochondria Different-Phenotype (%) [1]: 6.99% and 10.34%
- Population Mitotic Cells (%) [1]: 87.1% and 82.35%
- Population Normal (%) [1]: 100%
- Population Pyknosed Nuclei (%) [1]: 15.82% and 8.67%
- Population Tubulin-Different-Phenotype (%) [1]: 8.39% and 11.49%
- Total Cell Count [1]: 196
- Population Apoptotic (%) [2]: 12% and 31.25%
- Population Fragmented Nuclei (%) [2]: 15.5% and 6.05%
- Population Healthy Nuclei (%) [2]: 72% and 86.51%
- Population Hoechst High Intensity Objects (%) [2]: 0%
- Population Membrane Permeable-Phenotype (%) [2]: 6.94% and 1.61%
- Population Mitochondria Different-Phenotype (%) [2]: 5.56% and 6.45%
- Population Mitotic Cells (%) [2]: 88% and 68.75%
- Population Normal (%) [2]: 100%
- Population Pyknosed Nuclei (%) [2]: 12.5% and 7.44%
- Population Tubulin-Different-Phenotype (%) [2]: 9.03% and 6.45%
- Total Cell Count [2]: 200 and 215
- Population Apoptotic (%) [3]: 13.33% and 23.08%
- Population Fragmented Nuclei (%) [3]: 12.92% and 3.9%
- Population Healthy Nuclei (%) [3]: 79.9% and 89.76%
- Population Hoechst High Intensity Objects (%) [3]: 0%
- Population Membrane Permeable-Phenotype (%) [3]: 4.79% and 2.17%
- Population Mitochondria Different-Phenotype (%) [3]: 3.59% and 7.07%
- Population Mitotic Cells (%) [3]: 86.67% and 76.92%
- Population Normal (%) [3]: 100%
- Population Pyknosed Nuclei (%) [3]: 7.18% and 6.34%
- Population Tubulin-Different-Phenotype (%) [3]: 3.59% and 8.15%
- Total Cell Count [3]: 209 and 205
- Population Apoptotic (%) [4]: 63.64% and 52.94%
- Population Healthy Nuclei (%) [4]: 80.39% and 88.26%
- Population Hoechst High Intensity Objects (%) [4]: 0%
- Population Membrane Permeable-Phenotype (%) [4]: 3.66% and 0%
- Population Mitochondria Different-Phenotype (%) [4]: 2.44% and 4.26%
- Population Mitotic Cells (%) [4]: 36.36% and 47.06%
- Population Normal (%) [4]: 100%
- Population Pyknosed Nuclei (%) [4]: 5.39% and 7.98%
- Population Tubulin-Different-Phenotype (%) [4]: 3.66% and 2.66%
- Total Cell Count [4]: 204 and 213
- Population Apoptotic (%) [5]: 47.37% and 53.33%
- Population Fragmented Nuclei (%) [5]: 8.06% and 10.87%
- Population Healthy Nuclei (%) [5]: 82.94% and 82.61%
- Population Hoechst High Intensity Objects (%) [5]: 0%
- Population Membrane Permeable-Phenotype (%) [5]: 0.57% and 1.58%
- Population Mitotic Cells (%) [5]: 52.63% and 46.67%
- Population Normal (%) [5]: 100%
- Population Pyknosed Nuclei (%) [5]: 9% and 6.52%
- Population Tubulin-Different-Phenotype (%) [5]: 2.29% and 8.42%
- Total Cell Count [5]: 211 and 230
- Population Apoptotic (%) [6]: 44.19% and 95.35%
- Population Healthy Nuclei (%) [6]: 57.64% and 74.04%
- Population Hoechst High Intensity Objects (%) [6]: 0%
- Population Membrane Permeable-Phenotype (%) [6]: 1.71% and 10.39%
- Population Normal (%) [6]: 100%
- Population Pyknosed Nuclei (%) [6]: 21.18% and 20.67%
- Population Tubulin-Different-Phenotype (%) [6]: 4.27% and 13.64%
- Total Cell Count [6]: 203 and 208
